Source: PubChem BioAssay
A selection: hits, their analogues and other compounds. The true share with any hit is near 2%.
CRFBP-R2 agonist: CRF-BP/CRF-R2 complex agonism. activation, % at 13.2 µM. HEK293 CRF-R2/CRF-BP, calcium dye fluorescence (FLIPR); percent of saturating CRF peptide response. AID 588473. 0.46% of 350,000 active;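 active means activation of at least 50%, plus an integration ratio under a set limit after plate pattern correction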
GPR7 antagonist: blocks human GPR7 receptor signaling; GPR7-expressing cells, fluorescence antagonist assay; 1.1% of 290,000 active; inhibition, % at 4.4 µM; AID 1861; P48145; in the data active means inhibition above about 16%, passing the limit was not always enough;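 further: cells stimulated with the agonist NPW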
Target sequence (P48145 whole entry, looked up): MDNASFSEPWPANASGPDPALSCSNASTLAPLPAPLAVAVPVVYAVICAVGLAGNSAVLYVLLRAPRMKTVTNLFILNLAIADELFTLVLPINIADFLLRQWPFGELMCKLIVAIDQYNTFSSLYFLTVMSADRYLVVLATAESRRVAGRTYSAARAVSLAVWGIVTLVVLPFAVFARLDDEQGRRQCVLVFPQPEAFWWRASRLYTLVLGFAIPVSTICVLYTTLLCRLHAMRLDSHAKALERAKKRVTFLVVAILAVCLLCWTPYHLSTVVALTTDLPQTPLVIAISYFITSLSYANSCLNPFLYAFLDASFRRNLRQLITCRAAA
TRPML3 agonist: human mucolipin-3 channel agonism | Q8TDD5 | HEK293 TRPML3-YFP, Fluo-8 calcium fluorescence; 100% = the carbachol control signal | activation, % at 3 µM | 0.29% of 220,000 active | AID 1448;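 active means activation above its plate's cutoff, the mean activation of the plate's test wells plus 3 SD, cut at about 12% in these data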
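Test system – HEK293 line with stable expression of human TRPML3-YFP channel · Control set – carbachol 87 µM final as high control (100%), DMSO as low control (0%) · Signal – Fluo-8 calcium dye fluorescence, ex 470-495, em 515-575 nm · Incubation – 1-h 37 °C dye load, 5-s basal, 120-s post-compound reads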
TRPN1 ag: agonists of zebrafish TRPN1 channel. HEK293 zebrafish TRPN1-YFP, Fluo-8 calcium fluorescence; 100% = response to 87 µM carbachol. activation, % at 3 µM. 0.18% of 220,000 active. AID 1424;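 active means activation above its plate's cutoff, the mean activation of test wells on that plate plus 3 SD, cut at about 19% in these data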
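System: zebrafish TRPN1-YFP in HEK293 cells / Dosing: 3 µM single point / Timing: dye loading 1 h at 37 °C, then 30 min room temperature / Signal: Fluo-8 calcium fluorescence, excitation 470-495 nm, emission 515-575 nm / Read-out basis: percent activation from peak over basal fluorescence ratio, control-normalized / Control set: high carbachol 87 µM, low DMSO alone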
CRFBP-R2 block: antagonists of CRF-binding protein/CRF-R2 receptor complex; HEK293 CRF-R2/CRF-BP, CRF-induced calcium fluorescence; inhibition, % at 11.8 µM; 0.59% of 350,000 active; AID 588475;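 active means inhibition of the ligand-induced calcium signal above about 50% at the single tested concentration, limit read from the data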
GPR7 antag conf: human GPR7 antagonism, confirmation assay | inhibition, % at 4.4 µM | shares compounds with GPR7 antagonist | GPR7-expressing cells, calcium fluorescence antagonist mode | 52% of 2,400 active | AID 1952; in the data active means inhibition above about 24%;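 further: stimulated with the GPR7 agonist NPW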
MCHR1 antag: antagonizes human MCHR1, a GPR7 antagonist counter-screen. shares compounds with GPR7 antagonist. MCHR1-expressing cells, fluorescence antagonist assay. inhibition, % at 4.4 µM. 62% of 2,400 active; in the data active means inhibition above about 22%
Large screens that a line does not name were inactive (follow-up assays come after a bar, where shown).

COC(=O)C1=C(C)N(c2ccc(OC)cc2)C(C)=C(C(=O)OC)C1c1ccc(OC)cc1	none
Cn1c(=O)c(NCCO)c2c3c(cccc31)C(=O)c1ccccc1-2	GPR7 antagonist 61.5, TRPML3 agonist 282.3, TRPN1 ag 454.3 | GPR7 antag conf 59.5 | MCHR1 antag 81.8
Cc1ccc(NC(=O)CSc2nnc(-c3ccncc3)n2C)cc1C	GPR7 antagonist 83.1 | GPR7 antag conf inactive | MCHR1 antag inactive
CCOC(=O)[C@H]1[C@H]2COc3cc(OC)ccc3[C@@H]2N2C(=O)c3cc(F)c(F)cc3NC(=O)[C@@]12C	none (no result: GPR7 antagonist, TRPML3 agonist, TRPN1 ag)
CCCc1ncc(CN2CCCCC2C(=O)Nc2ccc(Oc3ccccc3)nc2)cn1 (configuration not stated)	none (no result: TRPML3 agonist, TRPN1 ag)
COC(=O)CSc1nnc(CNC(=O)c2ccc(S(=O)(=O)N3CCOCC3)cc2)n1C	none
Cn1cc(C(c2ccccn2)c2cn(C)c3ccccc23)c2ccccc21	GPR7 antagonist 26 | GPR7 antag conf 41 | MCHR1 antag 45
O=C(Cc1ccc(Cl)cc1)Nc1ccccc1N1CCN(C(=O)c2ccccc2)CC1	GPR7 antagonist 28.3 (no result: TRPML3 agonist, TRPN1 ag) | GPR7 antag conf 36.2 | MCHR1 antag 50.9
O=Cc1ccccc1-c1cn(CCCOCc2ccccc2)nn1	none (no result: TRPML3 agonist, TRPN1 ag)
O=C(N/N=C/c1ccncc1)c1ccccc1OCc1ccc(Br)cc1	GPR7 antagonist 31.3 | GPR7 antag conf 25.3 | MCHR1 antag 42.7
CC(C)Cc1ccc(C(C)C(=O)Nc2ccc(O)cc2)cc1 (configuration not stated)	CRFBP-R2 agonist 78.1, GPR7 antagonist 82.6, TRPML3 agonist 22.0, TRPN1 ag 44.6 | GPR7 antag conf 88.2 | MCHR1 antag 94.8
CCOc1ccc(CCNC(=O)CCc2nnc3ccc(N4CCOCC4)nn23)cc1OCC	GPR7 antagonist 30.0 (no result: TRPML3 agonist, TRPN1 ag) | GPR7 antag conf inactive | MCHR1 antag inactive
CC(C(=O)Nc1c2c(cc3c1CCC3)CCC2)N1CCCC1 (configuration not stated)	GPR7 antagonist 32.1 | GPR7 antag conf inactive | MCHR1 antag 28.2
CCCCC(=O)Nc1ncc(S(=O)(=O)c2ccc([N+](=O)[O-])cc2)s1	GPR7 antagonist 35 (no result: TRPML3 agonist, TRPN1 ag) | GPR7 antag conf 26 | MCHR1 antag 25
Oc1ccccc1N=N/C(=N/Nc1ccccc1O)c1ccccc1	none (no result: GPR7 antagonist, TRPML3 agonist, TRPN1 ag)
Cc1ccc(Cn2nnc(C(=O)Nc3cccc(C)c3C)c2N)cc1	CRFBP-R2 agonist 104.6, GPR7 antagonist 60.6, TRPML3 agonist 17.2, TRPN1 ag 36.4 | GPR7 antag conf 77.3 | MCHR1 antag 75.3
COC(=O)[C@H]1C[C@@]2(O)CN(S(=O)(=O)c3ccc(C)cc3)C[C@@]2(OC(=O)Nc2cccs2)C[C@H]1C(=O)OC	none (no result: GPR7 antagonist, TRPML3 agonist, TRPN1 ag)
N=C1/C(=C/c2cccn2Cc2ccc(F)cc2)C(=O)N=C2SC=CN12	none
COc1ccccc1CNCC(O)Cn1c2ccccc2c2ccccc21 (configuration not stated)	GPR7 antagonist 37.1 | GPR7 antag conf 67.8 | MCHR1 antag 72.7
Cn1nnnc1SCCNCc1cc(Cl)ccc1OCc1ccccc1	GPR7 antagonist 24 | GPR7 antag conf inactive | MCHR1 antag 44
COc1cc(/C=C/C(=O)OCC(=O)NC(=O)C2COc3ccccc3O2)ccc1OC(F)F (configuration not stated)	none (no result: GPR7 antagonist, TRPML3 agonist, TRPN1 ag)
Cc1ccc(C2CC(c3ccccc3C)n3nc(N)nc3N2)cc1 (configuration not stated)	GPR7 antagonist 26.4 | GPR7 antag conf inactive | MCHR1 antag inactive
CCOC(=O)C1=C(COC(=O)CCC(=O)c2ccc(C)cc2)NC(=O)NC1C (configuration not stated)	none (no result: GPR7 antagonist, TRPML3 agonist, TRPN1 ag)
CC(C)c1ccc(/C=C/C(=O)Nc2ccc(CN3CCOCC3)cc2)cc1	none
O=C1NC2CCCCC2C(=O)N1OS(=O)(=O)c1ccccc1 (configuration not stated)	none (no result: GPR7 antagonist, TRPML3 agonist, TRPN1 ag)
CSCCC(NC(=O)c1ccco1)C(=O)OC(C)C(=O)NC(=O)NC1CCCCC1 (configuration not stated)	CRFBP-R2 agonist 183, GPR7 antagonist 29, TRPML3 agonist 62, TRPN1 ag 121 | GPR7 antag conf inactive | MCHR1 antag 48
Cc1ccccc1CC1(CO)CCCN(C(=O)c2cc(Cl)ccc2F)C1 (configuration not stated)	none (no result: GPR7 antagonist) | MCHR1 antag inactive
CC(NC(=O)COc1ccc(/C=N/NC(=O)CO)cc1)c1ccccc1 (configuration not stated)	none (no result: TRPML3 agonist, TRPN1 ag)
O=C(NCCc1ccc(Cl)cc1Cl)c1cncc(Br)c1	none (no result: TRPML3 agonist, TRPN1 ag)
Cc1cc(C)nc(N/N=C/c2cccc3ccccc23)n1	none
CC(C)CC(NC(=O)C1CCC(C)CC1)C(=O)Nc1cccnc1 (configuration not stated)	GPR7 antagonist 28.2 | GPR7 antag conf inactive | MCHR1 antag 33.8
O=C(c1ccc(COc2ccccc2Br)cc1)N1CCCCC1	GPR7 antagonist 25.3 | GPR7 antag conf 35.7 | MCHR1 antag 44.4
Cc1ccc(C2NC(=NCc3ccccc3)Nc3nc(C)cc(=O)n32)cc1 (configuration not stated)	GPR7 antagonist 26.5 | GPR7 antag conf inactive | MCHR1 antag inactive
COCCCNCCCOc1ccc(Cl)cc1C(C)(C)C	GPR7 antagonist 21.5 | GPR7 antag conf 26.1 | MCHR1 antag 33.1
COc1ccc(C(=O)COC(=O)C2COc3ccccc3O2)cc1F (configuration not stated)	none (no result: GPR7 antagonist, TRPML3 agonist, TRPN1 ag)
Cn1c(=O)c2c(nc(CN3CCc4ccccc4C3)n2Cc2cccc(Cl)c2)n(C)c1=O	GPR7 antagonist 23.9 | GPR7 antag conf inactive | MCHR1 antag inactive
CC(=O)Oc1c(C)cc(Cl)cc1C(=O)Nc1ccc([N+](=O)[O-])cc1Cl	CRFBP-R2 agonist 83.0, GPR7 antagonist 24.8, TRPN1 ag 26.1 | GPR7 antag conf 58.6 | MCHR1 antag 62.2
O=C(CN1CCN(C(=O)CCC(=O)N2CCC(c3ccccc3)=N2)CC1)Nc1ccc(F)cc1	none (no result: GPR7 antagonist, TRPML3 agonist, TRPN1 ag)
CCC1(C)Cc2c(sc(NC(=S)NC(=O)c3ccccc3)c2C#N)CO1 (configuration not stated)	none
Cc1ccc(C(=O)O)cc1NC(=O)C1CCN(S(=O)(=O)c2ccc3c(c2)OCCO3)CC1	none (no result: GPR7 antagonist, TRPML3 agonist, TRPN1 ag)
CC(C)n1cc(CN2CCN(CCc3ccccc3)C(CCO)C2)cn1 (configuration not stated)	none
Cc1ccc(S(=O)(=O)N2C[C@@H](C)[C@]3(C2)[C@H](O)[C@H](OC(=O)Nc2cccs2)C[C@H]2C(=O)N(c4ccccc4)C(=O)[C@H]23)cc1	none (no result: GPR7 antagonist, TRPML3 agonist, TRPN1 ag)
Nc1nonc1C(=O)NCCNCc1c(OCc2ccccc2F)ccc2ccccc12	GPR7 antagonist 28 | GPR7 antag conf 47 | MCHR1 antag 69
Cc1cc(C)n(-c2nc(NCCN(C)C)c3c4c(sc3n2)CCCC4)n1	GPR7 antagonist 24 | GPR7 antag conf 27 | MCHR1 antag 30
COc1ccccc1NC(=O)Oc1cccc(OC(=O)c2ccccc2)c1	none | GPR7 antag conf inactive | MCHR1 antag inactive
Cc1ccc([C@H]2N[C@]3(CCCN(Cc4cccn4C)C3=O)[C@H]3C(=O)N(Cc4ccccc4)C(=O)[C@@H]23)cc1	none (no result: GPR7 antagonist, TRPML3 agonist, TRPN1 ag)
CCCCn1c(N)c(N(CC(C)C)C(=O)CCNC(=O)c2ccc(Cl)cc2)c(=O)[nH]c1=O	none (no result: GPR7 antagonist, TRPML3 agonist, TRPN1 ag)
